The text below walks through data of ChEMBL document CHEMBL1151420 (Antimicrob Agents Chemother, 2007).

≈ marks a conversion by molar mass, not a printed value.

Series [1] can be described thus: Total Cmax in horse at 10 mg/kg, iv after 1 hr by two-compartmental study. The note with it: in vivo. The class given is ADME, organism-based, Equus caballus. The arrangement: dose 10 mg/kg, route intravenous.
A short description of series [2]: Total mean residence time in horse at 10 mg/kg, iv after 1 hr by two-compartmental study. The following applies: in vivo. The class given is ADME, organism-based, Equus caballus. The arrangement: dose 10 mg/kg, route intravenous.
Series [3] can be described thus: Free mean residence time in horse at 10 mg/kg, iv after 1 hr by three-compartmental study. The class given is ADME, organism-based, Equus caballus. The arrangement: dose 10 mg/kg, route intravenous. The following applies: in vivo.
The subject of series [4] is Equus caballus. Description: fCmax in horse at 20 mg/kg, po administered as single dose. The class given is ADME, organism-based. The arrangement: dose 20 mg/kg, route oral. The following applies: in vivo. The method, boiled down: (§1)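 Horses (six, A–F) were dosed once intragastrically by nasogastric tube with 20 mg/kg of crushed tablets suspended in 100 ml tap water, followed by a ≥200 ml water flush. Heparinized plasma was sampled at 0 and from 20 min to 30 h and stored at –70°C. Unbound drug was isolated by 30 kDa ultrafiltration with ganciclovir internal standard and measured by LC-MS/MS (LOQ 5 ng/ml). Parameters were derived noncompartmentally.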

A short description of series [5]: Plasma concentration in horse at 20 mg/kg, po administered as single dose after 5 hrs. The arrangement: dose 20 mg/kg, route oral. The class given is ADME, organism-based, Equus caballus. The method, boiled down:
(§2)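 Single 20 mg/kg dose of crushed tablets suspended in 100 ml tap water, given by nasogastric tube and flushed with at least 200 ml water. Plasma sampled from 20 min to 30 h. Total concentration measured by HPLC-fluorescence (LOQ 50 ng/ml). Noncompartmental analysis; absolute F was calculated against the i.v. data.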

A short description of series [6]: Solubility at pH 2.3 to 9.2. The class given is physicochemical. The following applies: buffer.
The nature of series [7]: Cmax in horse at 10 mg/kg, iv after 15 mins. The following applies: in vivo. The arrangement: dose 10 mg/kg, route intravenous. The class given is ADME, organism-based, Equus caballus.
The subject of series [8] is Equus caballus. Briefly: fAUC in horse at 20 mg/kg, po administered as single dose. The class given is ADME, organism-based. The arrangement: dose 20 mg/kg, route oral. The following applies: in vivo. The method, boiled down: as §1
Series [9] is described as follows: Distribution coefficient, log P of the compound. The class given is physicochemical. The note with it: octanol/water.
The nature of series [10]: Oral bioavailability in horse at 20 mg/kg administered as single dose. The class given is ADME, organism-based, Equus caballus. The following applies: in vivo. The method, boiled down:
as §2

The species named for series [11] is Equus caballus. Description: Renal toxicity in horse assessed as changes in creatinine level. The note with it: in vivo. The class given is organism-based. The method, boiled down:
(§3)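 Blood was drawn once daily on the day before, the day of, and the day after drug administration. Plasma urea and creatinine were measured to assess kidney function.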

The species named for series [12] is Equus caballus. Description: Renal toxicity in horse assessed as changes in urea level. The class given is organism-based. The following applies: in vivo. The method, boiled down:
as §3

In series [13] the test system is Equus caballus. Briefly: fAUC in horse at 10 mg/kg, iv after 1 hr by three-compartmental study. The arrangement: dose 10 mg/kg, route intravenous. The class given is ADME, organism-based. The following applies: in vivo.
Series [14] can be described thus: Cmax in iv dosed adult horse. The class given is ADME, organism-based, Equus caballus. The arrangement: route intravenous. The note with it: in vivo.
Series [15] can be described thus: Mean residence time in iv dosed adult horse. The note with it: in vivo. The class given is ADME, organism-based, Equus caballus.
The subject of series [16] is Equus caballus. Briefly: fCmax in horse at 10 mg/kg, iv after 1 hr by three-compartmental study. The class given is ADME, organism-based. The arrangement: dose 10 mg/kg, route intravenous. The following applies: in vivo.
In a further series the test system is Equid alphaherpesvirus 1. Description: Antiviral activity against EHV1 assessed as inhibition of plaque formation. The class given is functional, organism-based.

By Cmax is commonly meant the peak of the concentration-time curve. Broadly, the MRT is the average time that molecules of a dose stay in the body. The term solubility denotes the dissolved amount per volume that the medium holds. For orientation: logP means the decadic logarithm of the partition coefficient of the neutral form, usually between octanol and water. Low values mean a more hydrophilic compound, high ones a more lipophilic compound. By bioavailability is commonly meant dose-corrected exposure relative to a reference, in per cent. Read a high bioavailability as much systemic uptake. By EC50 is commonly meant the concentration giving half of the maximal effect. As for `Nc1nc2c(ncn2COCCO)c(=O)[nH]1` [ACYCLOVIR], the Cmax in series [1] was found to be 10700 ng/mL; in series [7] it was 46200 ng/mL; in series [14], 10400 ng/mL. Besides, the MRT amounted to 5.38 h in series [2], 23.1 h in [3] and 7.09 h in [15]. The fCmax is 0.4 µg/mL in the series with Equus caballus [4] and 10.5 µg/mL in the series with Equus caballus [16]. For the same compound, the concentration at 5 h in series [5] came out at 50 ng/mL. The compound also gave a solubility in [6] of 1000 µg/mL (≈ 4440 µM). Besides, the fAUC stood at 3530 ng·h/mL in the series with Equus caballus [8] and 24600 ng·h/mL in the series on Equus caballus [13]. Also, the logP in series [9] was -1.59. In [10], this compound returned a bioavailability of 2.8%. Moreover, the Activity result in the series filed under Equus caballus [11] and in the series filed under Equus caballus [12] was “Non-toxic” in each case. Also, the EC50 in the series with Equid alphaherpesvirus 1 turned out to be 1.7 µg/mL (≈ 7.55 µM).

As for `CC(C)[C@H](N)C(=O)OCCOCn1cnc2c(=O)[nH]c(N)nc21` [VALACYCLOVIR], the fCmax in the series on Equus caballus [4] was found to be 4.76 µg/mL. Also, the fAUC in the series with Equus caballus [8] was 14900 ng·h/mL.
